Assay results published in ChEMBL document CHEMBL3425469, “Discovery of imidazo[2,1-b]thiazole HCV NS4B inhibitors exhibiting synergistic effect with other direct-acting antiviral agents” (J Med Chem, 2015).

Tests used:
Hepatitis C virus [1] = test: Antiviral activity against Hepatitis C virus genotype 1b harboring A156T NS3/4A mutation transfected in human HuH7 cells after 72 hrs by luciferase assay; type: functional, cell-based, Hepacivirus hominis; conditions: Huh-7, 72 h
Method in brief: (§1)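 Huh-7 cells were transiently electroporated with genotype 1b replicon RNA carrying the specified mutation and plated at 10000 cells/well. Compounds were added at 0.5% DMSO final for 72 h at 37°C. Read-out was Bright-Glo luciferase. EC50 is the mean of two independent runs within 2-fold of each other. A reference drug EC50 was measured alongside each mutant replicon to validate it.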

Hepatitis C virus [2] = test: Antiviral activity against Hepatitis C virus genotype 1b Con 1 infected in human HuH7 cells at 2.5 nM after 72 hrs by luciferase assay in presence of 0.16 nM daclatasvir; type: functional, Hepacivirus hominis, Huh-7
Method in brief: (§2)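 Stable Con1 GT1b bicistronic luciferase replicon in Huh-7 cells, 8000 cells/well. Test compound and a marketed DAA or clemizole added alone or together at varied concentrations, 0.5% DMSO final. 72 h at 37°C, then luciferase read with Bright-Glo. Inhibition expressed as % of untreated control, with cytotoxicity run in parallel. CI and DRI derived by the Chou–Talalay median-effect method.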

Hepatitis C virus [3] = test: Antiviral activity against Hepatitis C virus genotype 1b Con 1 infected in human HuH7 cells at 20 nM after 72 hrs by luciferase assay in presence of 17.5 uM clemizole; type: functional, Hepacivirus hominis, Huh-7
Method in brief: (§3)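 Huh-7 cells stably carrying a GT1b Con1 bicistronic luciferase replicon, seeded at 8000 cells/well. The test compound and the partner DAA are dosed orthogonally at various concentrations, final 0.5% DMSO, then incubated 72 h at 37°C. Bright-Glo luciferase read-out gives replicon inhibition as % of untreated control. Cytotoxicity is checked in parallel by CellTiter-Fluor. CI and DRI are derived by the Chou–Talalay median-effect method.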

Hepatitis C virus [4] = test: Antiviral activity against Hepatitis C virus genotype 1b Con 1 infected in human HuH7 cells at 80 nM after 72 hrs by luciferase assay in presence of 180 nM sofobuvir; type: functional, Hepacivirus hominis, Huh-7; method in brief: as §3
Hepatitis C virus [5] = test: Antiviral activity against Hepatitis C virus genotype 1b Con 1 infected in human HuH7 cells at 20 nM after 72 hrs by luciferase assay in presence of 0.16 nM daclatasvir; type: functional, Hepacivirus hominis, Huh-7; method in brief: as §2
Hepatitis C virus [6] = test: Antiviral activity against Hepatitis C virus genotype 1b Con 1 infected in human HuH7 cells at 80 nM after 72 hrs by luciferase assay in presence of 10 uM clemizole; type: functional, Hepacivirus hominis, Huh-7; method in brief: as §3
Hepatitis C virus [7] = test: Antiviral activity against Hepatitis C virus genotype 1b Con 1 infected in human HuH7 cells at 160 nM after 72 hrs by luciferase assay in presence of 17.5 uM clemizole; type: functional, Hepacivirus hominis, Huh-7; method in brief: as §2
Hepatitis C virus [8] = test: Antiviral activity against Hepatitis C virus genotype 1b Con 1 infected in human HuH7 cells at 2.5 nM after 72 hrs by luciferase assay in presence of 60 nM sofobuvir; type: functional, Hepacivirus hominis, Huh-7; method in brief: as §2
Hepatitis C virus [9] = test: Antiviral activity against Hepatitis C virus genotype 1b Con 1 infected in human HuH7 cells at 40 nM after 72 hrs by luciferase assay in presence of 140 nM sofobuvir; type: functional, Hepacivirus hominis, Huh-7; method in brief: as §3
Hepatitis C virus [10] = test: Antiviral activity against Hepatitis C virus genotype 1b Con 1 infected in human HuH7 cells at 5 nM after 72 hrs by luciferase assay in presence of 3 nM simeprevir; type: functional, Hepacivirus hominis, Huh-7; method in brief: as §3
Hepatitis C virus [11] = test: Antiviral activity against Hepatitis C virus genotype 1b Con 1 infected in human HuH7 cells at 20 nM after 72 hrs by luciferase assay in presence of 0.04 nM daclatasvir; type: functional, Hepacivirus hominis, Huh-7; method in brief: as §2
Hepatitis C virus [12] = test: Antiviral activity against Hepatitis C virus genotype 1b Con 1 infected in human HuH7 cells at 5 nM after 72 hrs by luciferase assay in presence of 0.02 nM daclatasvir; type: functional, Hepacivirus hominis, Huh-7; method in brief: as §3
Hepatitis C virus [13] = test: Antiviral activity against Hepatitis C virus genotype 1b Con 1 infected in human HuH7 cells at 5 nM after 72 hrs by luciferase assay in presence of 12 nM simeprevir; type: functional, Hepacivirus hominis, Huh-7; method in brief: as §3
Hepatitis C virus [14] = test: Antiviral activity against Hepatitis C virus genotype 1b Con 1 infected in human HuH7 cells at 20 nM after 72 hrs by luciferase assay in presence of 6 nM simeprevir; type: functional, Hepacivirus hominis, Huh-7; method in brief: as §3
Hepatitis C virus [15] = test: Antiviral activity against Hepatitis C virus genotype 1b Con 1 infected in human HuH7 cells at 10 nM after 72 hrs by luciferase assay in presence of 12.5 uM clemizole; type: functional, Hepacivirus hominis, Huh-7; method in brief: as §2
Hepatitis C virus [16] = test: Antiviral activity against Hepatitis C virus genotype 1b Con 1 infected in human HuH7 cells at 2.5 nM after 72 hrs by luciferase assay in presence of 7.5 uM clemizole; type: functional, Hepacivirus hominis, Huh-7; method in brief: as §2
Hepatitis C virus [17] = test: Antiviral activity against Hepatitis C virus genotype 1b Con 1 infected in human HuH7 cells at 2.5 nM after 72 hrs by luciferase assay in presence of 5 uM clemizole; type: functional, Hepacivirus hominis, Huh-7; method in brief: as §2
Hepatitis C virus [18] = test: Antiviral activity against Hepatitis C virus genotype 1b Con 1 infected in human HuH7 cells at 40 nM after 72 hrs by luciferase assay in presence of 60 nM sofobuvir; type: functional, Hepacivirus hominis, Huh-7; method in brief: as §3
Hepatitis C virus [19] = test: Antiviral activity against Hepatitis C virus genotype 1b Con 1 infected in human HuH7 cells at 5 nM after 72 hrs by luciferase assay in presence of 15 uM clemizole; type: functional, Hepacivirus hominis, Huh-7; method in brief: as §3
Hepatitis C virus [20] = test: Antiviral activity against Hepatitis C virus genotype 1b harboring H3R NS4B mutation transfected in human HuH7 cells after 72 hrs by luciferase assay; type: functional, cell-based, Hepacivirus hominis; conditions: Huh-7, 72 h; method in brief: as §1
Hepatitis C virus [21] = test: Antiviral activity against Hepatitis C virus genotype 1b Con 1 infected in human HuH7 cells at 40 nM after 72 hrs by luciferase assay in presence of 12 nM simeprevir; type: functional, Hepacivirus hominis, Huh-7; method in brief: as §3
Hepatitis C virus [22] = test: Antiviral activity against Hepatitis C virus genotype 1b Con 1 infected in human HuH7 cells at 160 nM after 72 hrs by luciferase assay in presence of 0.04 nM daclatasvir; type: functional, Hepacivirus hominis, Huh-7; method in brief: as §2
Hepatitis C virus [23] = test: Antiviral activity against Hepatitis C virus genotype 1b harboring V105M mutation transfected in human HuH7 cells after 72 hrs by luciferase assay; type: functional, cell-based, Hepacivirus hominis; conditions: Huh-7, 72 h; method in brief: as §1
Hepatitis C virus [24] = test: Antiviral activity against Hepatitis C virus genotype 1b Con 1 infected in human HuH7 cells at 10 nM after 72 hrs by luciferase assay in presence of 30 nM sofobuvir; type: functional, Hepacivirus hominis, Huh-7; method in brief: as §2
Hepatitis C virus [25] = test: Antiviral activity against Hepatitis C virus genotype 1b Con 1 infected in human HuH7 cells at 40 nM after 72 hrs by luciferase assay in presence of 12.5 uM clemizole; type: functional, Hepacivirus hominis, Huh-7; method in brief: as §3
Hepatitis C virus [26] = test: Antiviral activity against Hepatitis C virus genotype 1b Con 1 infected in human HuH7 cells at 40 nM after 72 hrs by luciferase assay in presence of 240 nM sofobuvir; type: functional, Hepacivirus hominis, Huh-7; method in brief: as §3
Hepatitis C virus [27] = test: Antiviral activity against Hepatitis C virus genotype 1b Con 1 infected in human HuH7 cells at 80 nM after 72 hrs by luciferase assay in presence of 0.16 nM daclatasvir; type: functional, Hepacivirus hominis, Huh-7; method in brief: as §3
Hepatitis C virus [28] = test: Antiviral activity against Hepatitis C virus genotype 1b Con 1 infected in human HuH7 cells at 2.5 nM after 72 hrs by luciferase assay in presence of 3 nM simeprevir; type: functional, Hepacivirus hominis, Huh-7; method in brief: as §2
Hepatitis C virus [29] = test: Antiviral activity against Hepatitis C virus genotype 1b harboring Y448H NS5B (palm) mutation transfected in human HuH7 cells after 72 hrs by luciferase assay; type: functional, cell-based, Hepacivirus hominis; conditions: Huh-7, 72 h; method in brief: as §1
Hepatitis C virus [30] = test: Antiviral activity against Hepatitis C virus genotype 1b Con 1 infected in human HuH7 cells at 5 nM after 72 hrs by luciferase assay in presence of 0.04 nM daclatasvir; type: functional, Hepacivirus hominis, Huh-7; method in brief: as §3

Q: Which EC50 (Hepatitis C virus [1]) does the source give for `O=C(c1nc2scc(C3CC3)n2c1Cl)N1CCN(C2CCCC2)C(=O)C1` here?
A: 4 nM

Q: What about the CI (Hepatitis C virus [2]) of the same compound?
A: 0.98

Q: And the CI (Hepatitis C virus [3])?
A: 1.18

Q: And the CI (Hepatitis C virus [4])?
A: 0.43

Q: What about the CI (Hepatitis C virus [5]) of the same compound?
A: 0.69

Q: What about the CI (Hepatitis C virus [6]) of the same compound?
A: 0.82

Q: What about the CI (Hepatitis C virus [7]) of the same compound?
A: 1.74

Q: What about the CI (Hepatitis C virus [8]) of the same compound?
A: 1.04

Q: And the CI (Hepatitis C virus [9])?
A: 0.57

Q: And the CI (Hepatitis C virus [10])?
A: 1.22

Q: And the CI (Hepatitis C virus [11])?
A: 0.69

Q: What about the CI (Hepatitis C virus [12]) of the same compound?
A: 1.21

Q: What about the CI (Hepatitis C virus [13]) of the same compound?
A: 0.75

Q: And the CI (Hepatitis C virus [14])?
A: 0.48

Q: What about the CI (Hepatitis C virus [15]) of the same compound?
A: 0.81

Q: What about the CI (Hepatitis C virus [16]) of the same compound?
A: 0.72

Q: What about the CI (Hepatitis C virus [17]) of the same compound?
A: 1.22

Q: And the CI (Hepatitis C virus [18])?
A: 0.67

Q: What about the CI (Hepatitis C virus [19]) of the same compound?
A: 0.99

Q: And the EC50 (Hepatitis C virus [20])?
A: 1100 nM

Q: And the CI (Hepatitis C virus [21])?
A: 0.62

Q: What about the CI (Hepatitis C virus [22]) of the same compound?
A: 0.42

Q: What about the EC50 (Hepatitis C virus [23]) of the same compound?
A: 27200 nM

Q: And the CI (Hepatitis C virus [24])?
A: 0.69

Q: What about the CI (Hepatitis C virus [25]) of the same compound?
A: 0.76

Q: And the CI (Hepatitis C virus [26])?
A: 0.41

Q: What about the CI (Hepatitis C virus [27]) of the same compound?
A: 0.73

Q: What about the CI (Hepatitis C virus [28]) of the same compound?
A: 1.26

Q: What about the EC50 (Hepatitis C virus [29]) of the same compound?
A: 8 nM

Q: What about the CI (Hepatitis C virus [30]) of the same compound?
A: 0.89
